Assay results from different studies.
Each line is one published result; the experiments were not run side by side.
MAPK8: Mitogen-activated protein kinase 8 (MAPK8, Homo sapiens, UniProt P45983)
RXFP3: Relaxin-3 receptor 1 (RXFP3, Homo sapiens, UniProt Q9NSD7)

CNc1nc(C)nc(N[C@H]2CCC[C@@H](C(=O)NCc3ccc(C#N)cc3C(F)(F)F)C2)n1  IC50 (Bifunctional epoxide hydrolase 2 (Ephx2, Mus musculus, UniProt P34914); enzyme activity, inhibitor): 4 nM
CC[C@@H](C(=O)Nc1ccc(C(N)=O)c(F)c1)n1cc(OC)c(-c2cc(Cl)ccc2-n2cc(C(F)(F)F)nn2)cc1=O  IC50 (Tissue-type plasminogen activator (PLAT, Homo sapiens, UniProt P00750); enzyme activity, inhibitor): > 10000 nM
CCN1CCN(c2c(Cl)cccc2NC(=O)c2ccc(Br)o2)CC1  IC50 (MAPK8; enzyme activity, inhibitor, TR-FRET): 490 nM
O=C(O)c1cccnc1Nc1cccc(C(F)(F)F)c1  IC50 (Delta-aminolevulinic acid dehydratase (Homo sapiens, UniProt P13716, C162A/K59N); enzyme activity, inhibitor, absorbance; pH 8, with preincubation): 13000 nM
Nc1ncc2c(n1)-c1c([nH]c3ccc(-c4ccc(F)cc4)cc13)CCC2  IC50 (Non-receptor tyrosine-protein kinase TYK2, JH2 (TYK2, Homo sapiens, UniProt P29597); target engagement in cells, BRET): > 10000 nM
O=C(Nc1ccc(-c2nc(-c3ccc(Br)cc3)no2)cc1)C1CC(=O)N(Cc2cccnc2)C1 (centres unmarked)  IC50 (RXFP3; cAMP, antagonist, TR-FRET): 3080 nM
Cc1ccc(NC(=O)c2ccc(C)c(C(F)(F)F)c2)cc1C#Cc1nn(C2CCC(O)CC2)c2ncnc(N)c12 (centres unmarked)  IC50 (Ephrin type-B receptor 2 (EPHB2, Homo sapiens, UniProt P29323); enzyme activity, inhibitor, radiometric): 33 nM
Cc1cc(Nc2cc(CN3CCOCC3)c3nc(C)c(Cc4ccc(Cl)cc4F)n3n2)n[nH]1  IC50 (Muscle, skeletal receptor tyrosine-protein kinase (MUSK, Homo sapiens, UniProt O15146); enzyme activity, inhibitor, TR-FRET): 147 nM
CC(C)=CCCC(C)=CCc1c(O)cc(O)c2c(=O)c(-c3ccc(O)cc3O)coc12  IC50 (Beta-secretase 1 (BACE1, Homo sapiens, UniProt P56817); enzyme activity, inhibitor): 45000 nM
C=CC(=O)Nc1cc(Nc2nccc(-c3cn(C4CC4)c4ccccc34)n2)c(OC)cc1N(C)CCN(C)C  IC50 (Epidermal growth factor receptor (EGFR, Homo sapiens, UniProt P00533, L747S); enzyme activity, inhibitor, TR-FRET): 3.09 nM
Cc1cccc(-c2noc(-c3ccc(NC(=O)C4CC(=O)N(Cc5cccnc5)C4)cc3)n2)c1 (centres unmarked)  IC50 (RXFP3; cAMP, antagonist, TR-FRET): 4040 nM
Cc1cccc(C(=O)Oc2c(Cl)nnc3ccccc23)c1  IC50 (Neutrophil elastase (ELANE, Homo sapiens, UniProt P08246); enzyme activity, inhibitor, fluorescence): 4800 nM
NCCCC[C@H](NC(=O)[C@@H]1CCCN1C(=O)[C@@H]1CSSC[C@H](N)C(=O)N[C@@H](Cc2ccc(O)cc2)C(=O)N[C@@H](Cc2ccccc2)C(=O)N[C@@H](CCC(N)=O)C(=O)N[C@@H](CC(N)=O)C(=O)N1)C(=O)NCC(N)=O  IC50 (Vasopressin V2 receptor (AVPR2, Homo sapiens, UniProt P30518); ligand displacement, radioligand; cell membranes): 14 nM
CC(C)C[C@H](NC(=O)[C@@H]1COCCCCCCCC(=O)N2CCC[C@H]2C(=O)N1)C(=O)[C@@]1(C)CO1  IC50 (Proteasome Macropain subunit MB1 (PSMB5, Homo sapiens, UniProt P28074); enzyme activity, inhibitor, fluorescence): > 10000 nM
CN1CCN(c2ccc(Nc3ncc4cc(C#N)c(=O)n(C5CCCC5)c4n3)cc2)CC1  IC50 (MAPK8; enzyme activity, inhibitor): > 10000 nM
O=C(Nc1ccn(Cc2ccc(O)cc2C(F)(F)F)n1)c1c(F)cccc1F  IC50 (Short transient receptor potential channel 6 (TRPC6, Homo sapiens, UniProt Q9Y210); ion current, inhibitor): > 10000 nM
CCOC(F)(F)c1nnc2cnc(-c3cnc(OCC(F)(F)F)c(F)c3)cn12  IC50 (Sodium channel protein type 8 subunit alpha (Rattus norvegicus, UniProt O88420); ion current, inhibitor, patch clamp): 180 nM
Cc1ncsc1-c1ccc(CNC(=O)[C@@H]2C[C@@H](O)CN2C(=O)[C@@H](NC(=O)C2(F)CC2)C(C)(C)C)c(OCCOCCOCCN2CCN(c3cc(-c4ccccc4O)nnc3N)CC2)c1  IC50 (SWI/SNF-related matrix-associated actin-dependent regulator of chromatin subfamily A member 2, bromodomain (SMARCA2, Homo sapiens, UniProt P51531); ligand displacement, TR-FRET): 2400 nM
COc1cc(NC(=O)N2CCC(n3c(=O)[nH]c4c(Br)cccc43)CC2)ccc1Cl  IC50 (SMUG1 (Homo sapiens, UniProt Q53HV7); enzyme activity, inhibitor): > 100000 nM
Cc1ccc(C(=O)Nc2ccc(Oc3cc4cnn(C)c4cc3-c3cn[nH]c3)c(F)c2)c(=O)n1-c1ccc(F)cc1  IC50 (Proto-oncogene tyrosine-protein kinase ROS (ROS1, Homo sapiens, UniProt P08922); phosphorylation in cells, inhibitor, western blot): 170 nM
